Each block holds one compound with its values, some of them ahead of it.
Experiments:
[1] = biological target: T1, Hepatocyte growth factor receptor (Homo sapiens, UniProt P08581); assay: Inhibition of recombinant MET kinase domain (unknown origin)
[2] = biological target: Vascular endothelial growth factor receptor 2 (Homo sapiens, UniProt P35968); assay: Inhibition of recombinant VEGFR2 kinase domain (unknown origin)
Method in brief: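 In vitro kinase assay using purified recombinant VEGFR-2 kinase domain; IC50 determined.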

[3] = biological target: T1, Hepatocyte growth factor receptor; assay: Inhibition of MET in human MKN-45 cells assessed as reduction in HGF-mediated autophosphorylation; format: cell-based
[4] = Half life in human liver microsomes; format: ADME, Microsome
[5] = biological target: Mast/stem cell growth factor receptor Kit (Homo sapiens, UniProt P10721); assay: Inhibition of c-KIT (unknown origin)
Mast/stem cell growth factor receptor Kit, sequence (P10721 whole entry): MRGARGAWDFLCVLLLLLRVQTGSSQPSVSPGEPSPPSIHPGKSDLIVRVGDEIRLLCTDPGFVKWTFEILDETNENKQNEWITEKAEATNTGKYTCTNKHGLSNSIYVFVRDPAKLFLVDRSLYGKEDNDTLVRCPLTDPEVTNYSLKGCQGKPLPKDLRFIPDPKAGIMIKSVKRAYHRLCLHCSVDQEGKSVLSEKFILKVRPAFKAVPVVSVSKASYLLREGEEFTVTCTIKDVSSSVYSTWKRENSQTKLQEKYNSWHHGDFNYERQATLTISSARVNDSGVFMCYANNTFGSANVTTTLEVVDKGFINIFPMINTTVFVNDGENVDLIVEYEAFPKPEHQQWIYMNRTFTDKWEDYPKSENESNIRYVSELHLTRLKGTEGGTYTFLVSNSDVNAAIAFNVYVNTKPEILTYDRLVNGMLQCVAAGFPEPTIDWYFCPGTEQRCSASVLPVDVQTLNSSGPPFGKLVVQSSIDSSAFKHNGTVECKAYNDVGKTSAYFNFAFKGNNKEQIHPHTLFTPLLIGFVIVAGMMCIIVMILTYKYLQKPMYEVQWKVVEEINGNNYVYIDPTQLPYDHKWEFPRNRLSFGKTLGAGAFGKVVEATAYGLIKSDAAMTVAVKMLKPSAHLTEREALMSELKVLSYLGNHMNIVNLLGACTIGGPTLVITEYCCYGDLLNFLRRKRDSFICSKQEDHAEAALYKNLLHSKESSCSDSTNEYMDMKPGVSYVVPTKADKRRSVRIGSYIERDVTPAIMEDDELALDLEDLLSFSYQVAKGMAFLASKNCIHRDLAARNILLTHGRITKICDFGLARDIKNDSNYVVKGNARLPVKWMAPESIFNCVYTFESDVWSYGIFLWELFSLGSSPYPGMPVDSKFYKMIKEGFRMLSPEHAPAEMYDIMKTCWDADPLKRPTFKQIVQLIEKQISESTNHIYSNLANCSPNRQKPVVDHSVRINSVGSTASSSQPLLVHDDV

[6] = biological target: T2, Receptor-type tyrosine-protein kinase FLT3 (Homo sapiens, UniProt P36888); assay: Inhibition of FLT3 (unknown origin)
T2 sequence (P36888 whole entry): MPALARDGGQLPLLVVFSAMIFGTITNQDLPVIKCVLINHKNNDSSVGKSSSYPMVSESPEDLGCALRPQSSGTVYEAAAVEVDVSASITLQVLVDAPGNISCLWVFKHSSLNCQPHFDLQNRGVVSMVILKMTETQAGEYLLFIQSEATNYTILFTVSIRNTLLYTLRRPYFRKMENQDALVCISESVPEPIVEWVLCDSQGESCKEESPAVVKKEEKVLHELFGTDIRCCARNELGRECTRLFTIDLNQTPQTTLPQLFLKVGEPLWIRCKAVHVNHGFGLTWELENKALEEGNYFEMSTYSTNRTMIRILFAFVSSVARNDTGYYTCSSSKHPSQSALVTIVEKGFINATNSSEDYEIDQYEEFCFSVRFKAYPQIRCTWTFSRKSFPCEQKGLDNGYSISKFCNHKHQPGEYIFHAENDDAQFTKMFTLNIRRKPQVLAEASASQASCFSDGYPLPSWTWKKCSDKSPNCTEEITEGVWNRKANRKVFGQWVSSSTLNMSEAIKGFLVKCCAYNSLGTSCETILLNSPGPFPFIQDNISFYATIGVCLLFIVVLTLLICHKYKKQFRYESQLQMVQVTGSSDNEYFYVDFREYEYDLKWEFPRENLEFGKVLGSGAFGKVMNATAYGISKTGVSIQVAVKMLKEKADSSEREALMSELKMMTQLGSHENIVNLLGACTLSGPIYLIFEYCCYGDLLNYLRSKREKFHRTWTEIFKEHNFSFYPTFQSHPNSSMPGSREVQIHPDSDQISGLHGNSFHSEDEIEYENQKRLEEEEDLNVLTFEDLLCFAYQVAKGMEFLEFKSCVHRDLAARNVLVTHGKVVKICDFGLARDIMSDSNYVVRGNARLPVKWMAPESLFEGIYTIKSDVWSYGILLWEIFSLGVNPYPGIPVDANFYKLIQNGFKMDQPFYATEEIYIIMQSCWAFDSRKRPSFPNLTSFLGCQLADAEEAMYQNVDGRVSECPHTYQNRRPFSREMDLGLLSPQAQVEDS

[7] = biological target: Platelet-derived growth factor receptor beta (Homo sapiens, UniProt P09619); assay: Inhibition of PDGFRbeta (unknown origin)
Platelet-derived growth factor receptor beta, sequence (P09619 whole entry): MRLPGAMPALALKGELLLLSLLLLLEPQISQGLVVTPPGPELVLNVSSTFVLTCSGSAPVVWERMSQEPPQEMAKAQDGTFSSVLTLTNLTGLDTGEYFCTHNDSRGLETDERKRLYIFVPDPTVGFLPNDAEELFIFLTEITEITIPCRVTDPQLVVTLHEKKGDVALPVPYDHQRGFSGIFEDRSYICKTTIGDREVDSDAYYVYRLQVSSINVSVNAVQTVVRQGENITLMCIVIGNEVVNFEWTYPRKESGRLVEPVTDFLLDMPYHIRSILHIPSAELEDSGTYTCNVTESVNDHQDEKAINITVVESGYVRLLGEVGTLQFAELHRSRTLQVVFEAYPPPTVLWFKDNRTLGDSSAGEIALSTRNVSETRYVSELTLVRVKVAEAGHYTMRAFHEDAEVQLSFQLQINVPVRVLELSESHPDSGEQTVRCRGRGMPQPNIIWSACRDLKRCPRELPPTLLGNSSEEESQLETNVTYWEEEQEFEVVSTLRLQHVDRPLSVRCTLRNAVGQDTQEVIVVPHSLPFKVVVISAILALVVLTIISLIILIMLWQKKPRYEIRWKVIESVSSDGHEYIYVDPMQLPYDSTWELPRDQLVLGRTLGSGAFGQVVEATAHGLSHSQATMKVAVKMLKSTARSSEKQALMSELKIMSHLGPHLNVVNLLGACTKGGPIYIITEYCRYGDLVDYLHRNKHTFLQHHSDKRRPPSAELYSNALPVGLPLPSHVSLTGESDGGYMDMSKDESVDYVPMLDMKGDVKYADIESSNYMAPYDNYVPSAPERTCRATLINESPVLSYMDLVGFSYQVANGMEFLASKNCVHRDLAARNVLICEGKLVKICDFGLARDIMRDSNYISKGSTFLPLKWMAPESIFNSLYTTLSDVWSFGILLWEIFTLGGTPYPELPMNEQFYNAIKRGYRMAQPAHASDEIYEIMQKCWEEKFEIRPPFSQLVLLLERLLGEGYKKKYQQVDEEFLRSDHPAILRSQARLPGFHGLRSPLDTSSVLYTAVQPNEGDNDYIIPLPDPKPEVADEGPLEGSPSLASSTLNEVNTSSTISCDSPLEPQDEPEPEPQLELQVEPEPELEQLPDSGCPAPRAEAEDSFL

[8] = Cmax in rat at 10 mg/kg, po; format: ADME, organism-based; parameters: route oral, dose 10 mg/kg; details: in vivo
Method in brief: (§1)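 Rat pharmacokinetics used 10 mg/kg p.o. and 5 mg/kg i.v. with vehicle 70% PEG400-30% water. Plasma concentration–time curves gave Cmax, Tmax, T1/2, AUC0-∞, CL, Vz and oral bioavailability F. Values are the average of three animals.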

[9] = Tmax in rat at 10 mg/kg, po; format: ADME, organism-based; details: in vivo; method in brief: as §1
[10] = Half life in rat at 10 mg/kg, po; format: ADME, organism-based; details: in vivo; method in brief: as §1
[11] = AUC (0 to infinity) in rat at 10 mg/kg, po; format: ADME, organism-based; parameters: time infinity, route oral, dose 10 mg/kg; details: in vivo
[12] = Clearance in rat at 10 mg/kg, po; format: ADME, organism-based; details: in vivo; method in brief: as §1
[13] = Apparent volume of distribution in rat at 10 mg/kg, po; format: ADME, organism-based; details: in vivo; method in brief: as §1
[14] = Oral bioavailability in rat at 10 mg/kg; format: ADME, organism-based; details: in vivo; method in brief: as §1
[15] = Cmax in rat at 5 mg/kg, iv; format: ADME, organism-based; parameters: route intravenous, dose 5 mg/kg; details: in vivo; method in brief: as §1
[16] = Tmax in rat at 5 mg/kg, iv; format: ADME, organism-based; details: in vivo; method in brief: as §1
[17] = Half life in rat at 5 mg/kg, iv; format: ADME, organism-based; details: in vivo; method in brief: as §1
[18] = AUC (0 to infinity) in rat at 5 mg/kg, iv; format: ADME, organism-based; parameters: time infinity, route intravenous, dose 5 mg/kg; details: in vivo
[19] = Clearance in rat at 5 mg/kg, iv; format: ADME, organism-based; details: in vivo; method in brief: as §1
[20] = Apparent volume of distribution in rat at 5 mg/kg, iv; format: ADME, organism-based; details: in vivo, read-out: Vz; method in brief: as §1
[21] = test system: U-87 MG; assay: Antitumor activity against human U-87 MG cells xenografted in po dosed nude mouse assessed as tumor growth inhibition administered once daily for 3 weeks; format: functional, U-87MG ATCC
[22] = test system: U-87 MG; assay: Antitumor activity against human U-87 MG cells xenografted in nude mouse assessed as tumor growth inhibition at 25 mg/kg, po administered once daily for 3 weeks; format: functional, U-87MG ATCC; details: 504 h, read-out: TGI
[23] = test system: U-87 MG; assay: Antitumor activity against human U-87 MG cells xenografted in nude mouse assessed as tumor growth inhibition at 75 mg/kg, po administered once daily for 3 weeks relative to control; format: functional, U-87MG ATCC; details: 504 h, read-out: TGI
[24] = Cmax in nude mouse xenografted with human U-87 MG cells at 25 mg/kg, po administered once daily for 3 weeks; format: ADME, organism-based; parameters: route oral, dose 25 mg/kg, time 3 weeks; details: in vivo
Method in brief: (§2)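 PK/PD sampling was done within the U-87 MG nude-mouse xenograft study. Compound was given p.o. once daily for 21 days in 70% PEG-400/H₂O. Cmax and AUC0-t were measured in plasma.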

[25] = Cmax in nude mouse xenografted with human U-87 MG cells at 75 mg/kg, po administered once daily for 3 weeks; format: ADME, organism-based; parameters: route oral, time 3 weeks, dose 75 mg/kg; details: in vivo; method in brief: as §2
[26] = AUC (0 to t) in nude mouse xenografted with human U-87 MG cells at 25 mg/kg, po administered once daily for 3 weeks; format: ADME, organism-based; parameters: time 3 weeks, dose 25 mg/kg; details: in vivo
[27] = AUC (0 to t) in nude mouse xenografted with human U-87 MG cells at 75 mg/kg, po administered once daily for 3 weeks; format: ADME, organism-based; parameters: time 3 weeks, dose 75 mg/kg; details: in vivo
[28] = species on record: Homo sapiens; assay: Selectivity ratio of IC50 for recombinant VEGFR2 (unknown origin) to IC50 for recombinant MET (unknown origin)
Method in brief: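 In vitro enzyme assays used purified recombinant MET and VEGFR-2 kinase domains, each tested separately. IC50 values are in nM. The ratio divides the VEGFR-2 enzyme IC50 by the MET enzyme IC50.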

T1 sequence (P08581 whole entry, the tested form may be a part): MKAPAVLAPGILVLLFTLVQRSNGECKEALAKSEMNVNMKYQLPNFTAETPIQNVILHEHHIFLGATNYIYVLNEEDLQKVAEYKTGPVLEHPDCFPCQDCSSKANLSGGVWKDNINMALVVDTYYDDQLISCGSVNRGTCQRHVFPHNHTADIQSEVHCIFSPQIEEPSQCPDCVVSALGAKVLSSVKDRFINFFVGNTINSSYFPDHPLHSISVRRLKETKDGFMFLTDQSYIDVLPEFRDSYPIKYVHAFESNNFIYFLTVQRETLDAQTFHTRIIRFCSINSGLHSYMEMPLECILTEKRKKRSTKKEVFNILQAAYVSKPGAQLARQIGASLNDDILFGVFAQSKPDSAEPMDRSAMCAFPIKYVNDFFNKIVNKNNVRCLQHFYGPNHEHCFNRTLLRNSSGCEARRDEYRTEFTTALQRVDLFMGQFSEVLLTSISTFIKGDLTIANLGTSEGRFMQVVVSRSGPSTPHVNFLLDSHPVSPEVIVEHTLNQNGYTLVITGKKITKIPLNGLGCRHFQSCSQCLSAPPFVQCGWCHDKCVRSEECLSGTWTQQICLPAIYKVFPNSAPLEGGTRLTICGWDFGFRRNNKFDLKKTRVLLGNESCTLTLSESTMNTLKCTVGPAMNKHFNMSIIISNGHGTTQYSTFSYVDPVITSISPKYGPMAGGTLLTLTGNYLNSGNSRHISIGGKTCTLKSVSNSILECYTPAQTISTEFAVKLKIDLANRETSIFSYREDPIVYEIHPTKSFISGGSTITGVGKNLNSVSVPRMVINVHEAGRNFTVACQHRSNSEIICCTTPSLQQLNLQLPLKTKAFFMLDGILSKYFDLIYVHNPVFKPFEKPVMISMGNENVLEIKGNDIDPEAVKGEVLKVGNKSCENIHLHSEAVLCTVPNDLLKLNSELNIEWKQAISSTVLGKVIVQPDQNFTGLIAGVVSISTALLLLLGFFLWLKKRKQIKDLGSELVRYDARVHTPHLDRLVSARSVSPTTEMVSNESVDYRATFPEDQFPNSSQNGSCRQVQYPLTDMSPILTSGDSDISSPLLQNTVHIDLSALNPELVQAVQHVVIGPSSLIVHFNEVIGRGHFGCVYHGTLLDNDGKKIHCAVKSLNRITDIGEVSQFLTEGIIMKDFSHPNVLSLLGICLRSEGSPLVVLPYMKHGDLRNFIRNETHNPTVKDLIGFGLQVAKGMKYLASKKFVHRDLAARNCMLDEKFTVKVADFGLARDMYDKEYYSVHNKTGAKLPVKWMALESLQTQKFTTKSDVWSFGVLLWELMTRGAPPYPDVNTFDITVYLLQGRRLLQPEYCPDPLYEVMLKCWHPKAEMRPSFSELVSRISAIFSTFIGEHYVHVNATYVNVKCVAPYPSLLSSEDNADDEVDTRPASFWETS
Vascular endothelial growth factor receptor 2, sequence (P35968 whole entry, the tested form may be a part): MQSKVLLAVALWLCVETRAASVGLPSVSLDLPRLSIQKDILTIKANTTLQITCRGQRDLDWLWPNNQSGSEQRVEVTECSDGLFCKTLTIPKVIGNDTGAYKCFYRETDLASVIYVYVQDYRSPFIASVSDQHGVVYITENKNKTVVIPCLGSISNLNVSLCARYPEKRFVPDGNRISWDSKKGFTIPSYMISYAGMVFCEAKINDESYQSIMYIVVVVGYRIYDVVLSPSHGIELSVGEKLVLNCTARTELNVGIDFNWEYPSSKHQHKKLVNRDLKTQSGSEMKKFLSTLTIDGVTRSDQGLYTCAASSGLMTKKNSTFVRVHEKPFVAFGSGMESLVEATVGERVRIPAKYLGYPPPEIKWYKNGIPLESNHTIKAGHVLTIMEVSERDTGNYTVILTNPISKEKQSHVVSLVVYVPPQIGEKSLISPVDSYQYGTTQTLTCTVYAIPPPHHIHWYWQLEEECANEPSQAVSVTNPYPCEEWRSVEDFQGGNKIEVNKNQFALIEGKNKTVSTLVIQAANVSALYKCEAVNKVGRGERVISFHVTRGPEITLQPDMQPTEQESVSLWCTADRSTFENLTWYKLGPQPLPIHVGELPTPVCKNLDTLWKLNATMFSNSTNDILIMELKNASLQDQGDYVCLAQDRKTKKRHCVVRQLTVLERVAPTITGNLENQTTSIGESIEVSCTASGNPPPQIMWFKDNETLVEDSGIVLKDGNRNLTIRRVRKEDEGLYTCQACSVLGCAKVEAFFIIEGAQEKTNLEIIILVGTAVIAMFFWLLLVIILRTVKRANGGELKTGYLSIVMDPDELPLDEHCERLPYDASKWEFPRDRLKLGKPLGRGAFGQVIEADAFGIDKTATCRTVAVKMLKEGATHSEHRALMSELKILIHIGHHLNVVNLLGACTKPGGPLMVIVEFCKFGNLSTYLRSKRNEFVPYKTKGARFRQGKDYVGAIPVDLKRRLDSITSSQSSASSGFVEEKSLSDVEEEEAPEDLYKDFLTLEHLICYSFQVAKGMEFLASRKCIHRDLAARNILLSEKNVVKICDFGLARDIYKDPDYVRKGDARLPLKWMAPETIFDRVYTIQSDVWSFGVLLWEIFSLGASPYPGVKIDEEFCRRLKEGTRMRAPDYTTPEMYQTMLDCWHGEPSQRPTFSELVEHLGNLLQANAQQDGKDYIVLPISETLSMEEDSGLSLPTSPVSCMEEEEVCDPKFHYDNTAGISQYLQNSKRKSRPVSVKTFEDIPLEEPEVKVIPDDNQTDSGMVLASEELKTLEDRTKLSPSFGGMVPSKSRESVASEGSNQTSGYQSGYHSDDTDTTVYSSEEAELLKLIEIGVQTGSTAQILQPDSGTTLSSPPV

SMILES: COc1cc2ncnc(Oc3ccc(Nc4nccc5[nH]cc(-c6ccc(F)cc6)c(=O)c45)cc3)c2cc1OC
IC50 [1]: 0.009 µM | IC50 [3]: 0.0865 µM | IC50 [2]: 0.111 µM | half-life [4]: 10.4 h | IC50 [5]: 0.0283 µM | IC50 [6]: 0.0169 µM | IC50 [7]: > 2 µM | Cmax [8]: 25100 ng/mL | Tmax [9]: 3.5 h | half-life [10]: 12.5 h | AUC(0-inf) [11]: 427 µg·h/mL | CL/F [12]: 0.333 mL/min/kg | Vz [13]: 0.4 L/kg | bioavailability [14]: 42% | Cmax [15]: 44000 ng/mL | Tmax [16]: 1.8 min | half-life [17]: 14 h | AUC(0-inf) [18]: 510 µg·h/mL | clearance [19]: 0.167 mL/min/kg | Vd [20]: 0.2 L/kg | ED50 ([21]; 504 h): 25 mg/kg | TGI ([21]; U-87MG ATCC): Dose-dependent effect | inhibition in vivo at 25 mg/kg [22]: 51% | inhibition in vivo at 75 mg/kg [23]: 81% | Cmax [24]: 12100 ng/mL | Cmax [25]: 16000 ng/mL | AUC(0-t) at 504 h [26]: 156 µg·h/mL | AUC(0-t) at 504 h [27]: 279 µg·h/mL

SMILES: COc1cc2ncnc(Oc3ccc(Nc4nccc5c4c(=O)c(-c4ccc(F)cc4)cn5CC(=O)c4ccccc4)cc3F)c2cc1OC
IC50 [1]: 0.196 µM | IC50 [2]: > 3 µM

SMILES: COc1cc2ncnc(Oc3ccc(Nc4nccc5[nH]cc(-c6ccc(F)cc6)c(=O)c45)cc3F)c2cc1OCCO.Cc1ccc(S(=O)(=O)O)cc1
IC50 [1]: 0.0035 µM | IC50 [2]: 0.0123 µM | half-life [4]: 4.68 h

SMILES: CCn1cc(-c2ccc(F)cc2)c(=O)c2c(Nc3ccc(Oc4ncnc5cc(OC)c(OC)cc45)c(F)c3)nccc21
IC50 [1]: 0.0288 µM | IC50 [2]: > 3 µM | Ratio IC50 [28]: > 275

SMILES: COc1cc2ncnc(Oc3ccc(Nc4nccc5c4c(=O)c(-c4ccc(F)cc4)cn5C)cc3F)c2cc1OC
IC50 [1]: 0.0071 µM | IC50 [3]: 0.0829 µM | IC50 [2]: > 3 µM | half-life [4]: 4.27 h | Ratio IC50 [28]: > 422

Next, values leading:

IC50 [1]: 0.0195 µM | IC50 [2]: 0.0792 µM
SMILES: COCCOc1cc2ncnc(Oc3ccc(Nc4nccc5[nH]cc(-c6ccc(F)cc6)c(=O)c45)cc3F)c2cc1OCCOC

IC50 [1]: 0.0154 µM | IC50 [2]: 0.033 µM
SMILES: COc1cc2c(Oc3ccc(Nc4nccc5[nH]cc(-c6ccc(F)cc6)c(=O)c45)cc3F)ncnc2cc1OCC1CCN(C)CC1

IC50 [1]: 0.0155 µM | IC50 [2]: 0.208 µM
SMILES: COc1cc2ncnc(Oc3ccc(Nc4nccc5[nH]cc(-c6ccc(F)cc6)c(=O)c45)cc3F)c2cc1OCCCN1CCCCC1

IC50 [1]: 0.0139 µM | IC50 [2]: 0.0217 µM | half-life [4]: 3.85 h
SMILES: COc1cc2c(Oc3ccc(Nc4nccc5[nH]cc(-c6ccc(F)cc6)c(=O)c45)cc3F)ncnc2cc1OCCO.Cc1ccc(S(=O)(=O)O)cc1

IC50 [1]: 0.0245 µM
SMILES: COc1cc2c(Oc3ccc(Nc4nccc5[nH]cc(-c6ccc(F)cc6)c(=O)c45)cc3F)ncnc2cc1OCCN1CCOCC1

IC50 [1]: 0.0652 µM | IC50 [2]: 0.0939 µM
SMILES: COc1cc2c(Oc3ccc(Nc4nccc5[nH]cc(-c6ccc(F)cc6)c(=O)c45)cc3F)ncnc2cc1OCC(C)(C)O

IC50 [1]: 0.036 µM | IC50 [2]: 0.0973 µM
SMILES: COCCOc1cc2c(Oc3ccc(Nc4nccc5[nH]cc(-c6ccc(F)cc6)c(=O)c45)cc3F)ncnc2cc1OC

Source: ChEMBL document CHEMBL4765445, “Structure-activity relationship study of novel quinazoline-based 1,6-naphthyridinones as MET inhibitors with potent antitumor efficacy” (Eur J Med Chem, 2020)
